The text below walks through data of ChEMBL document CHEMBL1143938, “Synthesis and antiviral activities of novel chiral cyanoacrylate derivatives with (E) configuration” (2008).

Assay [1] concerns Nicotiana tabacum. The assay is described as follows: Stimulation of peroxidase activity in Nicotiana tabacum after 5 days.
Assay [2] has as its system Tobacco mosaic virus. The assay is described as follows: Antiviral activity against TMV-infected tobacco leaves assessed as protection against viral infection at 500 mg/L. It counts as functional.
The test system of assay [3] is Tobacco mosaic virus. The assay is described as follows: Antiviral activity against TMV-infected tobacco leaves assessed as viral inactivation at 500 mg/L. It counts as functional.
The subject of assay [4] is Tobacco mosaic virus. As to the kind of experiment: Antiviral activity against TMV-infected tobacco leaves assessed as curative effect against viral disease at 500 mg/L. In kind it is functional.
Assay [5] concerns Nicotiana tabacum. The assay is described as follows: Stimulation of L-phenylalanine ammonia-lyase level in Nicotiana tabacum assessed as per mg of protein after 7 days. In kind it is functional. The method in brief:
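TMV-inoculated Nicotiana tabacum treated at 500 ppm and sampled at 1, 3, 5 and 7 days. Water and TMV-only treatments served as controls. Leaves were homogenized on ice in 5 mM 2-mercaptoethanol-boric acid buffer (pH 8.8) and centrifuged, and enzyme activity was read in the supernatant. PAL was expressed per mg protein. Means of n = 3, with one-way ANOVA and LSD.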

Assay [6] has as its system Nicotiana tabacum. As to the kind of experiment: Stimulation of leaf size in Nicotiana tabacum relative to water treated control. In kind it is functional, organism-based.
Assay [7] has as its system Nicotiana tabacum. The assay is described as follows: Effect on accumulation of PR1a mRNA in tobacco leaf on day 2. In kind it is functional, organism-based. The method in brief:
(§1)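 Leaf RNA came from water-, TMV- and treated-plus-TMV tobacco. PR-1a and PR-5 were amplified by semi-quantitative PCR (annealing 58 °C; 1.5% agarose, ethidium bromide) and by real-time PCR. Real-time values were taken relative to β-actin by ΔΔCT, n = 4, in triplicate.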

The test system of assay [8] is Nicotiana tabacum. As to the kind of experiment: Effect on accumulation of PR5 mRNA in tobacco leaf after 12 hrs. In kind it is functional, organism-based. The method in brief: as §1
The subject of assay [9] is Nicotiana tabacum. The assay is described as follows: Effect on accumulation of PR1a mRNA in tobacco leaf upto […] after 1 day. In kind it is functional, organism-based. In short, it runs like this: as §1
The test system of assay [10] is Nicotiana tabacum. As to the kind of experiment: Effect on accumulation of PR5 mRNA in tobacco leaf upto […] after 1 day. It counts as functional, organism-based. The method in brief: as §1

Activity calls are given as the source filed them. The calls are words filed in the database; no cut-off is given here.

As for `CCOC(=O)/C(C#N)=C(\NCc1ccccc1)N[C@H](C)c1ccc(F)cc1`, the result in the assay on Nicotiana tabacum [1], in the assay with Nicotiana tabacum [6], in the assay on Nicotiana tabacum [7], in the assay with Nicotiana tabacum [8], in the assay on Nicotiana tabacum [9] and in the assay with Nicotiana tabacum [10] was Active. Moreover, the Activity with Tobacco mosaic virus [2] is listed as 65.7%; with Tobacco mosaic virus [3] it was 49.5%; in the assay with Tobacco mosaic virus [4], 64%; in the assay with Nicotiana tabacum [5] it was 5.88 EU/mg.
Regarding `CNCC(=O)N[C@@H](CO)C(=O)N[C@H]1C(O)[C@@H](O)[C@H](n2ccc(N)nc2=O)O[C@@H]1C(N)=O` (single isomer, unassigned) [NINGNANMYCIN], the Activity came to 100% in the assay with Tobacco mosaic virus [2], 50% with Tobacco mosaic virus [3] and 57.8% in the assay on Tobacco mosaic virus [4].
